Results as given in publication PMC11327602 (Heliyon, 2024).
Where “and” joins values, the source holds several entries; their conditions need not be identical. Identical values can stand only once.

Columns and labels:
jack bean urease = jack bean urease (Canavalia ensiformis, UniProt P07374); test: Urease inhibition assay; assay type: biochemical; conditions: for IC50: Enzyme (SEM ±) J.B Urease, IC50, mean ± SEM, 3 experiments
[1] = molecular target: Bacillus Pasteurii urease (Sporosarcina pasteurii, UniProt P41020); test: Urease inhibition assay; assay type: biochemical; conditions: Enzyme (SEM ±) B.P Urease, IC50, mean ± SEM, 3 experiments
α-Glucosidase = α-Glucosidase (Saccharomyces cerevisiae, UniProt P53341); test: α-Glucosidase inhibition assay; assay type: biochemical
Outline: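 Test compound (200–800 μg/mL) pre-incubated 5 min at 37 °C with 2 % w/v starch (sucrose) solution in 0.2 M Tris buffer, pH 8.0. 5 mM p-nitrophenyl-α-D-glucopyranoside added intermittently, then α-glucosidase (1 U/mL), 40 min at 35 °C. Stopped with […]; absorbance read at 405 nm. % inhibition = (control − sample)/control × 100; samples above 50 % taken to IC50.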

[2] = DPPH free radical scavenging activity; conditions: for IC50: read-out: DPPH scavenging IC50
ABTS method = conditions: for IC50: read-out: ABTS scavenging IC50
[3] = Superoxide anion scavenging assay; conditions: for IC50: read-out: superoxide anion scavenging IC50

Chain of α-Glucosidase (P53341 whole entry): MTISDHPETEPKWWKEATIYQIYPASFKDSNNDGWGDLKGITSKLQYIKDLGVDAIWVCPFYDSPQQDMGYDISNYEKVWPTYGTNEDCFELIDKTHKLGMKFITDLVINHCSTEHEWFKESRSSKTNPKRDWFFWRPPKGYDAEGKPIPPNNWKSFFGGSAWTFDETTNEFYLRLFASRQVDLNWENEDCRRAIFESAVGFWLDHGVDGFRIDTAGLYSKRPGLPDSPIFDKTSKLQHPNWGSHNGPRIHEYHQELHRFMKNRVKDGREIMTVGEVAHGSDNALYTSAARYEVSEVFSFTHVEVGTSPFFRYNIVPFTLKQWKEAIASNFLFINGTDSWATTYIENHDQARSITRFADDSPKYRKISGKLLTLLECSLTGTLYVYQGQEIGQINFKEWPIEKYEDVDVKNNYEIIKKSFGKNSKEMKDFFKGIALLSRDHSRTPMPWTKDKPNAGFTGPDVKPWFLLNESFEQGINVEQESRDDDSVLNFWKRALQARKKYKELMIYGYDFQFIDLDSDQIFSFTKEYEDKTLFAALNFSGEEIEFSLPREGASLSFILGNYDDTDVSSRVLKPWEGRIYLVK
Chain of Bacillus Pasteurii urease (P41020 whole entry): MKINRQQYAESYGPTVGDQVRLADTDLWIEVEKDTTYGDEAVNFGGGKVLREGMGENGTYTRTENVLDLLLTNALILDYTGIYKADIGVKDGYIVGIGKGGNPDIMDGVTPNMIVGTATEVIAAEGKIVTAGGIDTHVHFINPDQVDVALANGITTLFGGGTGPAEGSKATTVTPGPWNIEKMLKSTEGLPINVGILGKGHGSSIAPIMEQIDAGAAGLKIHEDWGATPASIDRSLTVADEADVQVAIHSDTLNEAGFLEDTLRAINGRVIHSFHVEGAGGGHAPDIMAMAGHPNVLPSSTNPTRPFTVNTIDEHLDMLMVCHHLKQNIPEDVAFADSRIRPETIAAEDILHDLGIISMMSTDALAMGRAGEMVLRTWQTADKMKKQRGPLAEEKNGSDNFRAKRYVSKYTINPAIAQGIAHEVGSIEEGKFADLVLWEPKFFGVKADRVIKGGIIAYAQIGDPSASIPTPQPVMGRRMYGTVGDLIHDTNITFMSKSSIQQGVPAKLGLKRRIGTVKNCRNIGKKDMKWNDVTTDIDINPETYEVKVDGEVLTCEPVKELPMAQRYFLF
Chain of Bacillus Pasteurii urease (P41021 whole entry partner): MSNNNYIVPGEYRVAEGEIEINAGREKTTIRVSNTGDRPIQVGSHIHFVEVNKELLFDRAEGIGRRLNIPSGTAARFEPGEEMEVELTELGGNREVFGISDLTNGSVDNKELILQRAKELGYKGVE
Chain of Bacillus Pasteurii urease (P41022 whole entry partner): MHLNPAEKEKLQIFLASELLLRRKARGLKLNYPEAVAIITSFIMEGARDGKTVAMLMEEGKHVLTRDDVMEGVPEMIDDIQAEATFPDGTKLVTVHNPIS
Chain of jack bean urease (P07374 whole entry, looked up): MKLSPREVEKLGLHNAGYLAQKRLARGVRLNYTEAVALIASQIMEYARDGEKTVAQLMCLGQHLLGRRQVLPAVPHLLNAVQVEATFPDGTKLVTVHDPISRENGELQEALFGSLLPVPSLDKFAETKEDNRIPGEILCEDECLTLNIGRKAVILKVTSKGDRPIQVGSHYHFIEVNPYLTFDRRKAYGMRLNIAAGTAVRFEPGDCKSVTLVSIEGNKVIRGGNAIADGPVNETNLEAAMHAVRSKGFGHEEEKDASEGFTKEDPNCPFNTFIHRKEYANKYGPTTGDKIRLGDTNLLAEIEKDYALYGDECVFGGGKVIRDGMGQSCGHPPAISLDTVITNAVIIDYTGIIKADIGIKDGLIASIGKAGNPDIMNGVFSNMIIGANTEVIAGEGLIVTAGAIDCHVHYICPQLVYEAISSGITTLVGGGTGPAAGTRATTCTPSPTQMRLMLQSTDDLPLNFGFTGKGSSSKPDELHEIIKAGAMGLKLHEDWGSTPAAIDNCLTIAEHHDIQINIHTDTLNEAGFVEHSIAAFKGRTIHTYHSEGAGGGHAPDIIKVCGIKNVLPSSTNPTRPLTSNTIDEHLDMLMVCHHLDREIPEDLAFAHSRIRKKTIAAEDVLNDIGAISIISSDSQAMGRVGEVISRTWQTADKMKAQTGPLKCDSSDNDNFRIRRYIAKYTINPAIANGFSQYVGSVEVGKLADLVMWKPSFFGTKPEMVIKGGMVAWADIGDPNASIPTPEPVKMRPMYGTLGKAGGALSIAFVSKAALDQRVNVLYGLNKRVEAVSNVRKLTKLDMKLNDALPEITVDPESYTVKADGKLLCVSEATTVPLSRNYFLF

Row | Types of inhibition (urease) (jack bean urease) | IC50 (jack bean urease) [µM] | IC50 [1] [µM] | Type of Inhibition (α-glucosidase and α-amylase) (α-Glucosidase) | IC50 [2] | IC50 (ABTS method) [µM] | IC50 [3] | Compound | DPPH % Scavenging ([2]; 25 μM) [%] | DPPH % Scavenging ([2]; 50 μM) [%] | DPPH % Scavenging ([2]; 75 μM) [%] | DPPH % Scavenging ([2]; 100 μM) [%] | ABTS % Scavenging (ABTS method; 10 μM) [%] | ABTS % Scavenging (ABTS method; 20 μM) [%] | ABTS % Scavenging (ABTS method; 30 μM) [%] | ABTS % Scavenging (ABTS method; 40 μM) [%] | ABTS % Scavenging (ABTS method; 50 μM) [%] | superoxide anion % scavenging ([3]; 25 μM) [%] | superoxide anion % scavenging ([3]; 50 μM) [%] | superoxide anion % scavenging ([3]; 75 μM) [%] | superoxide anion % scavenging ([3]; 100 μM) [%] | also measured
1 | Non-competitive | 46.02 ± 0.05 | 51.39 ± 0.11 | Non-competitive | 66.3 ± 0.2 µM | 46.13 ± 0.13 | 60 ± 0.05 µM | C=CCN(c1nccs1)S(=O)(=O)c1ccc(F)cc1 [Compound 31, N-Allyl-4-fluoro-N-(thiazol-2-yl)benzenesulfonamide] | 34.02 ± 0.1 | 43.1 ± 0.13 | 73.2 ± 0.5 | 90.5 ± 0.11 | 29.31 ± 0.2 | 37.15 ± 0.28 | 41.11 ± 0.39 | 47.12 ± 0.17 | 73.04 ± 0.12 | 25 ± 0.11 | 46 ± 0.05 | 79 ± 0.33 | 104 ± 0.22 | –
2 | Non-competitive | 52.1 ± 1.12 | 57.89 ± 0.18 | Non-competitive | 46.2 ± 0.01 µM | 31.01 ± 0.09 | 49 ± 0.12 µM | C=CCN(c1nccs1)S(=O)(=O)c1ccc([N+](=O)[O-])cc1 [Compound 32, N-Allyl-4-nitro-N-(thiazol-2-yl)benzenesulfonamide] | 39.2 ± 0.2 | 53.5 ± 0.3 | 64.4 ± 0.01 | 88.2 ± 0.2 | 12.02 ± 0.03 | 25.03 ± 0.01 | 49.01 ± 0.09 | 75.03 ± 0.02 | 94.06 ± 0.21 | 15 ± 0.05 | 32 ± 0.02 | 67 ± 0.11 | 97 ± 0.51 | inhibition against both enzymes (J.B. and B.P urease), in words (jack bean urease): weak inhibition
3 | Non-competitive | 22.1 ± 0.29 | 25.09 ± 0.14 | Competitive | ~34.4 µM and 34.4 µM | ~35.1 | 38 ± 0.55 µM | Cc1ccc(S(=O)(=O)N(C)c2nccs2)cc1 [Compound 33, N,4-Dimethyl-N-(thiazol-2-yl)benzenesulfonamide] | 30.2 ± 0.2 | 37.4 ± 0.1 | 65.6 ± 0.01 | 88.3 ± 0.2 | 29.02 ± 0.08 | 41.07 ± 0.03 | 49.08 ± 0.01 | 72.02 ± 0.07 | – | 20 ± 0.01 | 51 ± 0.03 | 60 ± 0.15 | 99 ± 0.18 | inhibition against both enzymes (α-glucosidase and α-amylase), in words (α-Glucosidase): weak inhibition
4 | Competitive | 16 ± 0.21 | 18.7 | Non-competitive | 45.5 ± 0.05 µM | 47.1 | 52.1 ± 0.01 µM | COc1ccc(S(=O)(=O)N(C)c2nccs2)cc1 [Compound 34, 4-Methoxy-N-methyl-N-(thiazol-2-yl)benzenesulfonamide] | 29.2 ± 0.01 | 69.6 ± 0.2 | 78.4 ± 0.2 | 94.8 ± 0.03 | 27.2 ± 0.01 | 35.6 ± 0.2 | 46.4 ± 0.2 | 69.8 ± 0.03 | 80.1 ± 0.08 | 18.2 ± 0.01 | 39.6 ± 0.2 | 69.4 ± 0.2 | 89.8 ± 0.03 | inhibition against both enzymes (α-glucosidase and α-amylase), in words (α-Glucosidase): weak inhibition
5 | Competitive | 18.7 | 20.21 ± 0.19 | Competitive | 53.1 ± 0.11 µM | 38.01 ± 0.13 | ~38 µM and 38 µM | CN(c1nccs1)S(=O)(=O)c1ccc(Br)cc1 [Compound 35, 4-Bromo-N-methyl-N-(thiazol-2-yl)benzenesulfonamide] | 28.1 ± 0.04 | 34.4 ± 0.8 | 61.5 ± 0.03 | 89.1 ± 0.6 | 33.02 ± 0.08 | 31.05 ± 0.01 | 43.01 ± 0.03 | 62.2 ± 0.09 | 105.13 ± 0.11 | 27 ± 0.12 | 53 ± 0.05 | 64 ± 0.04 | 89 ± 0.28 | inhibition against both enzymes (α-glucosidase and α-amylase), in words (α-Glucosidase): weak inhibition
6 | Competitive | 14.06 ± 0.03 | 17.06 ± 0.03 | Non-competitive | ~49.3 µM and 49.3 µM | 45.07 ± 0.09 | 57.1 ± 0.09 µM | CN(c1nccs1)S(=O)(=O)c1ccccc1 [Compound 36, N-Methyl-N-(thiazol-2-yl)benzenesulfonamide] | 25.3 ± 0.07 | 65.5 ± 0.12 | 88.3 ± 0.11 | 93.8 ± 0.09 | 23.2 ± 0.11 | 37.5 ± 0.2 | 48.3 ± 0.21 | 65.5 ± 0.01 | 87.5 ± 0.05 | 20.6 ± 0.11 | 43.6 ± 0.12 | 65.1 ± 0.5 | 87.5 ± 0.08 | inhibition against both enzymes (α-glucosidase and α-amylase), in words (α-Glucosidase): weak inhibition
7 | Competitive | 21.02 ± 0.21 | 25.4 ± 0.31 | Non-competitive | 57.1 ± 0.11 µM | 34.11 ± 0.16 | 54 ± 0.15 µM | CN(c1nccs1)S(=O)(=O)c1ccc(Cl)cc1 [Compound 37, 4-Chloro-N-methyl-N-(thiazol-2-yl)benzenesulfonamide] | 19 ± 0.17 | 42.4 ± 0.8 | 66.8 ± 0.15 | 99.1 ± 0.21 | 30.22 ± 0.22 | 41.25 ± 0.11 | 48.01 ± 0.12 | 65.5 ± 0.07 | 99.03 ± 0.15 | 37 ± 0.21 | 43 ± 0.6 | 67 ± 0.03 | 99 ± 0.15 | inhibition against both enzymes (α-glucosidase and α-amylase), in words (α-Glucosidase): weak inhibition
